Laboratory results published in paper PMC12800297 (Communications Chemistry, 2025).
“Also recorded” adds a separate entry of the source.

How the values were obtained:
[1] = system: A2AR (thermostabilized A2AR-BRIL); assay: MIDAS equilibrium dialysis with LC-MS metabolite screen; format: binding, human; conditions: p < 0.05, Supplementary Fig. 2a
A2AR-ΔCTD = A2AR-ΔCTD (Homo sapiens, UniProt P29274, N154A); assay: Competition fluorescence polarization; format: binding
How it was run: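 Receptor was preincubated with metabolite for 10 min, then mixed with fluorescent NECA (10 nM final) for 10 min at room temperature with gentle shaking. Fluorescence polarization was read.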

[2] = system: HEK293 cells stably expressing A2AR; assay: HTRF cAMP detection assay, agonist activation; format: cell-based, human
A2AR [3] = target: T1, A2AR (Homo sapiens, UniProt P29274, N154A); assay: GTP hydrolysis assay; format: biochemical; conditions: for agonist efficacy: GTP hydrolysis assay; for fold decrease/reduction in potency compared to adenosine: GTP hydrolysis assay EC50 values; for Activation screen: metabolites at 10 μM, replicates
T1 sequence (P29274 8-316 N154A): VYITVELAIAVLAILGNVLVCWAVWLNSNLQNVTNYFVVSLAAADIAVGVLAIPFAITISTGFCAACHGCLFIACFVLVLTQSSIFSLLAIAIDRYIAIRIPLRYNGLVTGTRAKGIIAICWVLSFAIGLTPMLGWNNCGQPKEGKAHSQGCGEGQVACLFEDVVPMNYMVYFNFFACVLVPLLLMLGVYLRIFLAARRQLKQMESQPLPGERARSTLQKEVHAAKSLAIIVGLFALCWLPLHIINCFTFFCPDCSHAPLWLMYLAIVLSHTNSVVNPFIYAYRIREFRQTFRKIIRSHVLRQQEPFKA

[4] = system: HEK293 cells stably expressing A2AR; assay: HTRF cAMP detection assay, inhibition of adenosine-induced cAMP production; format: cell-based, human; conditions: for inhibition of adenosine-induced cAMP production: concentration-dependent assay
A2AR [5] = target: T1, A2AR; assay: Differential scanning fluorimetry; format: binding; conditions: dose-response DSF
A2AR H75A = A2AR H75A (Homo sapiens, UniProt P29274, H75A/N154A); assay: GTP hydrolysis inhibition comparison, A2AR mutant; format: biochemical; conditions: 20 µM PGD2, Supplementary Fig. 10
Chain of A2AR H75A (P29274 8-316 H75A/N154A): as the sequence (P29274 8-316 N154A) above, with H68A counted along it

A2AR K233A = A2AR K233A (Homo sapiens, UniProt P29274, K233A/N154A); assay: GTP hydrolysis inhibition comparison, A2AR mutant; format: biochemical; conditions: 20 µM PGD2, Supplementary Fig. 10
Chain of A2AR K233A (P29274 8-316 N154A/K233A): as the sequence (P29274 8-316 N154A) above, with K226A counted along it

A2AR Q163E/H75A = A2AR Q163E/H75A (Homo sapiens, UniProt P29274, H75A/N154A/Q163E); assay: GTP hydrolysis inhibition comparison, A2AR mutant; format: biochemical; conditions: 20 µM PGD2, Supplementary Fig. 10
Chain of A2AR Q163E/H75A (P29274 8-316 H75A/N154A/Q163E): as the sequence (P29274 8-316 N154A) above, with H68A, Q156E counted along it

A2AR [6] = target: T1, A2AR; assay: GTP hydrolysis assay; format: biochemical; conditions: for Inhibition screen: metabolites at 100 μM, with adenosine, replicates, 100 µM
A2AR V84 to alanine = conditions: V84 mutated to alanine; cited from earlier work
A2AR H278 to alanine = conditions: H278 mutated to alanine; cited from earlier work

Chain of A2AR-ΔCTD (P29274 8-316 N154A): as the sequence (P29274 8-316 N154A) above

Nc1ncnc2c1ncn2[C@@H]1O[C@H](CSCC[C@H](N)C(=O)O)[C@@H](O)[C@H]1O [SAH, S-adenosyl-L-homocysteine]
MIDAS enrichment, statistical significance [1]: did not meet the statistical significance threshold | effect on affinity of fluorescently labeled NECA to A2AR (A2AR-ΔCTD; 100 µM SAH or DA): reduced the affinity of NECA | EC50 ([2]; Homo sapiens, HEK293): ~5 µM | EC50 (A2AR [3]): 5 µM | agonist efficacy (A2AR [3]): full agonists | fold decrease/reduction in potency compared to adenosine (A2AR [3]): > 250 fold | Activation screen (A2AR [3]): activated A2AR; also recorded: sub-maximal activation

CN(C)c1ncnc2nc[nH]c12 [DMAP, dimethylaminopurine]
MIDAS enrichment, statistical significance [1]: significantly enriched

CCCCC[C@H](O)/C=C/[C@H]1C(=O)C[C@H](O)[C@@H]1C/C=C\CCCC(=O)O [PGD2, prostaglandin D2]
MIDAS enrichment, statistical significance [1]: significantly enriched | fold increase in the IC50 in cell-based assay relative to protein-based assay ([4]; HTRF cAMP vs GTP hydrolysis): approximately 8 fold | inhibition of adenosine-induced cAMP production [4]: near-complete inhibition | effect on affinity of fluorescently labeled NECA to A2AR (A2AR-ΔCTD; 500 µM prostaglandin): none of the three prostaglandins – PGI2, PGE2, and PGD2 were able to displace a fluorescently-labeled orthosteric ligand | effect on melting temperature (Tm) of A2AR (A2AR [5]): concentration-dependent increase in the melting temperature (Tm) | change of PGD2-mediated inhibition by mutation (A2AR H75A): comparatively no effect | change of PGD2-mediated inhibition by mutation (A2AR K233A): no change | change of PGD2-mediated inhibition by mutation (A2AR Q163E/H75A): minor reduction of inhibition | inhibition of A2AR in competition activity assay (A2AR [6]; 500 μM PGD2, saturating adenosine up to 100 µM): sustained inhibition; also recorded: near-complete inhibition | IC50 (A2AR [6]; IC50, dose-response assay, Supplementary Fig. 5a): 180 µM | Inhibition screen (A2AR [6]): completely inhibiting A2AR activity

CCNC(=O)[C@H]1O[C@@H](n2cnc3c(N)nc(NCCc4ccc(CCC(=O)O)cc4)nc32)[C@H](O)[C@@H]1O [CGS21680]
reduction in binding (A2AR V84 to alanine): > 98% | reduction in binding (A2AR H278 to alanine): > 98%

CCCCC[C@H](O)/C=C/[C@H]1[C@H](O)CC(=O)[C@@H]1C/C=C\CCCC(=O)O [PGE2]
MIDAS enrichment, statistical significance [1]: significantly enriched | inhibition of adenosine-induced cAMP production [4]: no significant effect | effect on affinity of fluorescently labeled NECA to A2AR (A2AR-ΔCTD; 500 µM prostaglandin): none of the three prostaglandins – PGI2, PGE2, and PGD2 were able to displace a fluorescently-labeled orthosteric ligand | Inhibition screen (A2AR [6]): no effect

Nc1ncnc2[nH]cnc12 [Adenine]
MIDAS enrichment, statistical significance [1]: significantly enriched

Nc1ncnc2c1ncn2[C@H]1C[C@H](O)[C@@H](CO)O1 [DA, 2’-deoxyadenosine]
MIDAS enrichment, statistical significance [1]: did not meet the statistical significance threshold | effect on affinity of fluorescently labeled NECA to A2AR (A2AR-ΔCTD; 100 µM SAH or DA): reduced the affinity of NECA | A2AR activation in HEK293 cells ([2]; cell-based cAMP detection assay, Supplementary Fig. 12c): required millimolar concentrations for activation | EC50 (A2AR [3]): 15 µM | agonist efficacy (A2AR [3]): full agonists | fold decrease/reduction in potency compared to adenosine (A2AR [3]): > 800 fold | Activation screen (A2AR [3]): activated A2AR; also recorded: sub-maximal activation

CCCCC[C@H](O)/C=C/[C@@H]1[C@H]2C/C(=C/CCCC(=O)O)O[C@H]2C[C@H]1O [PGI2]
MIDAS enrichment, statistical significance [1]: significantly enriched | effect on affinity of fluorescently labeled NECA to A2AR (A2AR-ΔCTD; 500 µM prostaglandin): none of the three prostaglandins – PGI2, PGE2, and PGD2 were able to displace a fluorescently-labeled orthosteric ligand | Inhibition screen (A2AR [6]): no effect
